From PubChem
Lung fibro prol: antiproliferative effect on LL 47 fibroblasts – human, LL 47 cells, CellTiter-Glo luminescence, primary screen; LL 47 human lung fibroblast viability, ATP luminescence; hits give low values; viability, % at 10 µM; 85,000 compounds, 1.1% hits;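 active means viability at or below 50% in the single dose screen; inactive means viability above 50%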;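 further: compound exposure lasted 72 h before the ATP readout; 100% = median luminescence of untreated cell-only wells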
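Test system: LL 47 human lung fibroblasts / Quantity: 1,150 cells in each well / Medium: IMEM growth medium with 15% fetal bovine serum / Incubation: 72 h compound exposure at 37 °C after overnight plating / Detection: CellTiter-Glo luminescence measuring cellular ATP / Read-out: % viability versus median cells-only luminescence / Benchmarks: cell-only wells, no compound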
HUVEC prolif 384: inhibitors of HUVEC proliferation, primary screen, cell-based, 384-well; CellTiter-Glo luminescence, 72 h; hits give low values; viability, % at 10 µM (by protocol); 86,000 compounds, 1.1% hits;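 active means viability at or below 30%; inactive means viability above 30%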;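 further: 100% = median luminescence of DMSO-only cell control wells on each plate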
PTEN del growth: growth suppression of PTEN-null HCT116, primary screen, cell-based, CellTiter-Glo. HCT116 PTEN-null viability, 60 h; hits give low values. viability, % at 10 µM. 140,000 compounds, 1.2% hits. AID 827, 2007;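 active means viability at or below a set limit, 4 SD under the median of all tested compounds, cut at about 3.7% in these data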;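 further: PTEN knockout HCT116 line with beta catenin targeted HCT116 as companion control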
Phagocyt inh: inhibitors of macrophage phagocytosis, primary screen, imaging, J774A.1 cells, IgG beads. J774A.1 macrophage IgG-bead phagocytosis. AID 1029, 2008. 110,000 compounds, 0.07% hits. inhibition, % at 5 µM;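 active means inhibition above the mean of the plate negative controls plus 5 SD, cut at about 13% in these data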;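 further: phagocytic index as fraction of beads internalized from green versus red external bead signal; plate controls were DMSO negative control for no effect and cytochalasin-D positive control for full effect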
H69AR inhibit: proliferation blockers of H69AR lung cancer cells, primary screen, cell-based, human, 86K library; H69AR lung tumor viability, ATP luminescence, 72 h; hits give low values; viability, % at 10 µM; 85,000 compounds, 6% hits;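 active means viability at or below 40%; inactive means viability above 40%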;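 further: multidrug resistant small cell line overexpressing MRP-1 efflux transporter; 100% = mean luminescence of untreated control wells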
HCT116 bCat-KO: primary screen for growth suppressors in beta-catenin knockout HCT116 cells (colon tumor, human); HCT116 beta-catenin knockout viability, CellTiter-Glo, 60 h; hits give low values; viability, % at 10 µM; 140,000 compounds, 1.5% hits;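 active means viability at or under a set limit, the compound median less 4 SD, cut at about 6% in these data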;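 further: 0% = Hyamine 1622 control at 20 µM and 100% = untreated cell control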
* hit, by the source's call. This is one part of a sample in which hits are shown more often than they occur.

For NC1=NC(=O)/C(=C/c2c(OS(=O)(=O)c3ccc(Cl)cc3)ccc3ccccc23)S1 the results were PTEN del growth 97, Phagocyt inh -3 and HCT116 bCat-KO 89.
Screening COc1ccc(/C=N/Nc2nnc(-c3ncc[nH]3)c3ccccc23)cc1 returned Lung fibro prol 89, HUVEC prolif 384 82, PTEN del growth 87, H69AR inhibit 67 and HCT116 bCat-KO 77.
Cc1nc(NC(=O)CSc2cc(C)c3ccccc3n2)c(Cl)cc1Cl was read as PTEN del growth 67, Phagocyt inh -6 and HCT116 bCat-KO 71.
Screening CCOC(=O)c1[nH]c(CSc2nnc(-c3ccc(OC)cc3)o2)c(C(=O)OCC)c1C returned Lung fibro prol 79, HUVEC prolif 384 80, PTEN del growth 18, Phagocyt inh -1, H69AR inhibit 18* and HCT116 bCat-KO 35.
`c1csc(-c2nc3c4ccccc4c4ccccc4c3[nH]2)c1` gave Lung fibro prol 89, HUVEC prolif 384 57, PTEN del growth 47, H69AR inhibit 30* and HCT116 bCat-KO 33.
`Cc1cccc(-n2c(O)c(C=Nc3ccc4c(c3)OCO4)c3ccccc3c2=O)n1` gave Lung fibro prol 91, HUVEC prolif 384 90, PTEN del growth 91, Phagocyt inh -1, H69AR inhibit 77 and HCT116 bCat-KO 88.
COc1ccccc1-c1cc(C(F)(F)F)nc(S(=O)(=O)CCCC(=O)N2CCOCC2)n1 was read as Lung fibro prol 3.2*, HUVEC prolif 384 45, PTEN del growth 1.1*, Phagocyt inh 0, H69AR inhibit 0.3* and HCT116 bCat-KO 1.3*.
Screening Cc1cccc(N/C=C/C(=O)c2cccs2)c1C returned PTEN del growth 60, Phagocyt inh -6 and HCT116 bCat-KO 72.
O=c1oc2c(CN3CCCCC3)c(O)ccc2cc1-c1nc2ccccc2[nH]1 was read as Lung fibro prol 103, HUVEC prolif 384 94, Phagocyt inh -4 and H69AR inhibit 79.
`CC(C)COC(=O)N1CC(O)CC1C(=O)O` (centres undefined) gave Lung fibro prol 97, HUVEC prolif 384 88, PTEN del growth 91, Phagocyt inh -1, H69AR inhibit 92 and HCT116 bCat-KO 96.
`Cc1ccc(-c2noc(CCC(=O)N(C)c3ccccc3C)n2)cc1` gave Lung fibro prol 100, HUVEC prolif 384 88, PTEN del growth 75, Phagocyt inh -4, H69AR inhibit 88 and HCT116 bCat-KO 75.
Screening CC(C)OC(=O)CC(=O)CSc1nc2c(cc1C#N)CCC2 returned Lung fibro prol 93, HUVEC prolif 384 81, PTEN del growth 15, Phagocyt inh 0, H69AR inhibit 24* and HCT116 bCat-KO 27.
`N#CC1=C(N)N(c2ccccc2)C(c2cccc([N+](=O)[O-])c2)C1(C#N)C#N` (centres undefined) gave Lung fibro prol 90, HUVEC prolif 384 87, PTEN del growth 89, Phagocyt inh 0, H69AR inhibit 10* and HCT116 bCat-KO 93.
CCC(C)NC(=O)c1ccccc1NS(=O)(=O)c1ccc(OC)c(OC)c1 (centres undefined) was read as Lung fibro prol 105, HUVEC prolif 384 95, PTEN del growth 86, Phagocyt inh -1, H69AR inhibit 86 and HCT116 bCat-KO 93.
`C=CCSc1nnc(NC(=O)CSc2nc3ccccc3o2)s1` gave Lung fibro prol 100, HUVEC prolif 384 101, PTEN del growth 106, Phagocyt inh 0, H69AR inhibit 84 and HCT116 bCat-KO 107.
CCn1cc(C(=O)NCCCN2CCC(C)CC2)c2cc(OC)c(OC)cc2c1=O was read as Lung fibro prol 90, HUVEC prolif 384 109, PTEN del growth 98, Phagocyt inh 0, H69AR inhibit 96 and HCT116 bCat-KO 87.
Screening CCOC(=O)c1cc2sc(C)cc2n1CC(=O)NCCc1ccccc1 returned Lung fibro prol 101, HUVEC prolif 384 82, PTEN del growth 96, Phagocyt inh -1, H69AR inhibit 27* and HCT116 bCat-KO 84.
